What was measured:
[1] = target: Matrix metalloproteinase-14 (Homo sapiens, UniProt P50281); test: Inhibition of human recombinant MMP14 after 60 mins by fluorescence plate reader
Procedure, shortened: (§1)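 Recombinant human enzyme at 20 ng/mL with 10 μM MOCAc-Lys-Pro-Leu-Gly-Leu-A2pr(Dnp)-Ala-Arg-NH₂, in 100 mM Tris-HCl pH 7.5, 150 mM NaCl, 10 mM CaCl₂, 0.05% Brij-35. Enzyme pretreated with inhibitor for 15 min at 25 °C, then substrate added. Fluorescence (ex 325, em 405 nm) read at 60 min. IC50 taken from three points in the linear range; mean of ≥2 determinations.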

[2] = target: T1, A disintegrin and metalloproteinase with thrombospondin motifs 4 (Homo sapiens, UniProt O75173); test: Inhibition of human recombinant aggrecanase 1 after 150 mins by fluorescence plate reader
T1 sequence (O75173 whole entry): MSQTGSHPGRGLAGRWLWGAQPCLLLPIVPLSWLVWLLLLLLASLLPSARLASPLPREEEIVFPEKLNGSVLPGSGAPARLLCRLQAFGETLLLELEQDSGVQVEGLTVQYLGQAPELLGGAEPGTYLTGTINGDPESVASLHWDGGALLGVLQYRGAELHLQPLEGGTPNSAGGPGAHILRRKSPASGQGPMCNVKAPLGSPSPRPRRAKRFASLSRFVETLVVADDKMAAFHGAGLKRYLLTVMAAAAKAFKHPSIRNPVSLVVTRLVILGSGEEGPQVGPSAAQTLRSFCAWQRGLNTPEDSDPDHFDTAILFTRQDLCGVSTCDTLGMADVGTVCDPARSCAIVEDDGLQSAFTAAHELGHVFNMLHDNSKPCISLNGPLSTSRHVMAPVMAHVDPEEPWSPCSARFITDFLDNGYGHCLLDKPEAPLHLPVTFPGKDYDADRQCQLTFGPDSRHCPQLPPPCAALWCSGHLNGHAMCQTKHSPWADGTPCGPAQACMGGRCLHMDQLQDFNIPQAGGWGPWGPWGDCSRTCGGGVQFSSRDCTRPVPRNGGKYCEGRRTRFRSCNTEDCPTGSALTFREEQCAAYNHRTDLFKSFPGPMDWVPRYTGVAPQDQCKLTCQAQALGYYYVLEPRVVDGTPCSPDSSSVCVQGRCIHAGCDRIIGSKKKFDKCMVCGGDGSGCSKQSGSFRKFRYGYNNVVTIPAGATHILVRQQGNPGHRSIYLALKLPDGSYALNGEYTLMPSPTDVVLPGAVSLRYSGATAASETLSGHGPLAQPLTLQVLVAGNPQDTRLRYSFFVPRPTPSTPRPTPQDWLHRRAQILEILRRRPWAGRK

Stromelysin-1 = Stromelysin-1 (Homo sapiens, UniProt P08254); test: Inhibition of human recombinant MMP3 after 60 mins by fluorescence plate reader
Procedure, shortened: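 rh-MMP-3 at 40 ng/mL with 10 μM MOCAc-Arg-Pro-Lys-Pro-Val-Glu-Nva-Trp-Arg-Lys(Dnp)-NH₂, in Tris-HCl pH 7.5/NaCl/CaCl₂/Brij-35 buffer. Inhibitor preincubated for 15 min at 25 °C. Fluorescence (ex 325/em 405 nm) read at 60 min. IC50 from three central linear points; at least two determinations averaged.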

[3] = target: Matrix metalloproteinase-9 (Homo sapiens, UniProt P14780); test: Inhibition of human recombinant MMP9 after 60 mins by fluorescence plate reader
Procedure, shortened: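 rh-MMP-9 at 4 ng/mL with 10 μM MOCAc-Pro-Leu-Gly-Leu-A2pr(Dnp)-Ala-Arg-NH₂, in 100 mM Tris-HCl pH 7.5, 150 mM NaCl, 10 mM CaCl₂, 0.05% Brij-35. Enzyme and inhibitor preincubated for 15 min at 25 °C before substrate. Fluorescence (ex 325/em 405 nm) read at 60 min. IC50 from three linear-range points; ≥2 runs averaged.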

Collagenase 3 = Collagenase 3 (Homo sapiens, UniProt P45452); test: Inhibition of human recombinant MMP13 after 60 mins by fluorescence plate reader
Procedure, shortened: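 rh-MMP-13 at 40 ng/mL with 5 μM 7-MCA-Pro-CHA-Gly-NVal-His-Ala-DPA, in Tris-HCl pH 7.5/NaCl/CaCl₂/0.05% Brij-35. Pretreatment with inhibitor for 15 min at 25 °C, then substrate started the reaction. Fluorescence (ex 325/em 405 nm) read at 60 min. IC50 from three central linear points, averaged over ≥2 determinations.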

Cytochrome P450 3A4 = Cytochrome P450 3A4 (Homo sapiens, UniProt P08684); test: Inhibition of CYP3A4 at up to 50 uM; assay type: ADME
Cytochrome P450 2C19 = Cytochrome P450 2C19 (Homo sapiens, UniProt P33261); test: Inhibition of CYP2C19 at up to 50 uM; assay type: ADME
[4] = target: Disintegrin and metalloproteinase domain-containing protein 17 (Homo sapiens, UniProt P78536); test: Inhibition of human recombinant TACE after 60 mins by fluorescence plate reader
Procedure, shortened: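 rh-TACE at 80 ng/mL with 10 μM MCA-Pro-Leu-Ala-Gln-Ala-Val-Dpa-Arg-Ser-Ser-Ser-Arg-NH₂, in 100 mM Tris-HCl pH 7.5, 150 mM NaCl, 10 mM CaCl₂, 0.05% Brij-35. Inhibitor preincubated for 15 min at 25 °C. Fluorescence (ex 325/em 405 nm) read at 60 min. IC50 from three linear-range points; mean of ≥2.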

Interstitial collagenase = target: T2, Interstitial collagenase (Homo sapiens, UniProt P03956); test: Inhibition of human recombinant MMP1 after 60 mins by fluorescence plate reader; procedure, shortened: as §1
T2 sequence (P03956 whole entry): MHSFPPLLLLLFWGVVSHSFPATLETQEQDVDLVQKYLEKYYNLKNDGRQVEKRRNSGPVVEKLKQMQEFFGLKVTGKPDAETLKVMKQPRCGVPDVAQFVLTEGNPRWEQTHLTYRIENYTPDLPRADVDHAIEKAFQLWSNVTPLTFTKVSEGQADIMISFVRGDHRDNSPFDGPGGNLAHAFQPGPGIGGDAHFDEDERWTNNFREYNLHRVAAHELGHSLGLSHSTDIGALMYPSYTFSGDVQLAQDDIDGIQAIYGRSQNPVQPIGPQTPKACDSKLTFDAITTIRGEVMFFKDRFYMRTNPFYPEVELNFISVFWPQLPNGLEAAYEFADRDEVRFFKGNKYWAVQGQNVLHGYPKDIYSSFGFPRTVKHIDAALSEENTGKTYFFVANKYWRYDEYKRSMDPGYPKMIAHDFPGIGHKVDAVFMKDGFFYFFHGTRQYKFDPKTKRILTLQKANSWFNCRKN

[5] = target: T3, A disintegrin and metalloproteinase with thrombospondin motifs 5 (Homo sapiens, UniProt Q9UNA0); test: Inhibition of human recombinant aggrecanase 2 after 150 mins by fluorescence plate reader
T3 sequence (Q9UNA0 whole entry): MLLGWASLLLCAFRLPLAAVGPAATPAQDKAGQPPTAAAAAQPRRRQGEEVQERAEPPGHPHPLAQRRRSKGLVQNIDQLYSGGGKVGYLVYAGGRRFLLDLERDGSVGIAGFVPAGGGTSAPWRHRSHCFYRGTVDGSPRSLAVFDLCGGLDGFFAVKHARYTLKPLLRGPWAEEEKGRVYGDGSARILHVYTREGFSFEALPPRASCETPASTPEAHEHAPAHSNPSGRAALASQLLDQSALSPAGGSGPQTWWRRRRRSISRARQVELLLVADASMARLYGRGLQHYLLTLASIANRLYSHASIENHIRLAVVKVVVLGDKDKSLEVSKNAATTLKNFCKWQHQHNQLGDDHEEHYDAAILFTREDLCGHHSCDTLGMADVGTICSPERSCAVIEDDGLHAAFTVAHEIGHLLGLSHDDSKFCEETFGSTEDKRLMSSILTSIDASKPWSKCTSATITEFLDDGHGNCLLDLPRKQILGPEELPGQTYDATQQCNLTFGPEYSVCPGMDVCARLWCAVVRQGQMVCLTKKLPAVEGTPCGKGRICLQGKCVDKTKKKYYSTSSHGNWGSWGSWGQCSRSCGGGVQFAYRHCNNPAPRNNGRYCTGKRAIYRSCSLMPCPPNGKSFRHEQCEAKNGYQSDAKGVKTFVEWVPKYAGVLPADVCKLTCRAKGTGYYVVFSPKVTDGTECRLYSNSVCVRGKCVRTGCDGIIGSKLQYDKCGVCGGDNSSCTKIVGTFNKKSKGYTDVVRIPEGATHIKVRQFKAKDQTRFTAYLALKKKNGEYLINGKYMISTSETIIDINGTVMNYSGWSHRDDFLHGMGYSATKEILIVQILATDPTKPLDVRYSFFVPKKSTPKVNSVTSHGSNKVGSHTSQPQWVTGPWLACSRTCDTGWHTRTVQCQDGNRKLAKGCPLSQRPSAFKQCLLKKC

Cytochrome P450 2C9 = Cytochrome P450 2C9 (Homo sapiens, UniProt P11712); test: Inhibition of CYP2C9 at up to 50 uM; assay type: ADME
Cytochrome P450 2D6 = Cytochrome P450 2D6 (Homo sapiens, UniProt P10635); test: Inhibition of CYP2D6 at up to 50 uM; assay type: ADME
Cytochrome P450 1A2 = target: T4, Cytochrome P450 1A2 (Homo sapiens, UniProt P05177); test: Inhibition of CYP1A2 at up to 50 uM; assay type: ADME
T4 sequence (P05177 whole entry): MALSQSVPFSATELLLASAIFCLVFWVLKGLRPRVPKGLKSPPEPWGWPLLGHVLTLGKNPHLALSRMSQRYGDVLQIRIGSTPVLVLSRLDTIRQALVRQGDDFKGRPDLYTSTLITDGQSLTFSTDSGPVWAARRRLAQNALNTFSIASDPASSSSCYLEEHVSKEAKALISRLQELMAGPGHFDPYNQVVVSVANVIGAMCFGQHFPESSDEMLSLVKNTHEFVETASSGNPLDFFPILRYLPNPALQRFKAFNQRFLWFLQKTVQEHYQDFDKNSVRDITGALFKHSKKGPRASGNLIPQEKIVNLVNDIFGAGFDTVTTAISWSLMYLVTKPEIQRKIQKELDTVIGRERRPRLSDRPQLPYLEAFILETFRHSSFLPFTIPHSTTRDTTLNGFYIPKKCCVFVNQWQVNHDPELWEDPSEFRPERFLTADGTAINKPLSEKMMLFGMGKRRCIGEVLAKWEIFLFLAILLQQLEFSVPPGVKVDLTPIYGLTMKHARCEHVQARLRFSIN

Cytochrome P450 2A6 = target: T5, Cytochrome P450 2A6 (Homo sapiens, UniProt P11509); test: Inhibition of CYP2A6 at up to 50 uM; assay type: ADME
T5 sequence (P11509 whole entry): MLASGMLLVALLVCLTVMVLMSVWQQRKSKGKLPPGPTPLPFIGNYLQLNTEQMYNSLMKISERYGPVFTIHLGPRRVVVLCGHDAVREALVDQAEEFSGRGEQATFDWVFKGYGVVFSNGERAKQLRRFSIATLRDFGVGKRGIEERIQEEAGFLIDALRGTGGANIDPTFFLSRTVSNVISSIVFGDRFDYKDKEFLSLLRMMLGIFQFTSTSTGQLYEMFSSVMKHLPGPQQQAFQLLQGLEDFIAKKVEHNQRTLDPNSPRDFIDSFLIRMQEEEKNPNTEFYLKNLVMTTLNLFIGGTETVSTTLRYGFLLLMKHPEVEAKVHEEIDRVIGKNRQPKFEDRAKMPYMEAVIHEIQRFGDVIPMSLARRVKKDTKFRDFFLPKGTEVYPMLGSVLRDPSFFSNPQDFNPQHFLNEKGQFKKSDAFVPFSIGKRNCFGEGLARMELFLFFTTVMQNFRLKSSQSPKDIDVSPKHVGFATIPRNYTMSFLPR

[6] = Volume of distribution at steady state in Sprague-Dawley rat at 1 mg/kg, iv; assay type: ADME, organism-based; parameters: dose 1 mg/kg, route intravenous; conditions: in vivo, read-out: Vdss
Procedure, shortened: (§2)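 Intravenous dose of 1 mg/kg. Blood sampled at 0.50, 1, 2, 4, 8 and 24 h. Plasma obtained by centrifugation at 10 000 rpm for 5 min and kept at −20 °C until analysis.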

[7] = Clearance in Sprague-Dawley rat at 1 mg/kg, iv; assay type: ADME, organism-based; parameters: dose 1 mg/kg, route intravenous; conditions: in vivo; procedure, shortened: as §2
[8] = Half life in Sprague-Dawley rat at 10 mg/kg, po; assay type: ADME, organism-based; parameters: dose 10 mg/kg, route oral; conditions: in vivo
[9] = Cmax in Sprague-Dawley rat at 10 mg/kg, po; assay type: ADME, organism-based; parameters: dose 10 mg/kg, route oral; conditions: in vivo
[10] = AUC in Sprague-Dawley rat at 10 mg/kg, po; assay type: ADME, organism-based; parameters: dose 10 mg/kg, route oral; conditions: plasma
Rattus norvegicus = test: (§3) Oral bioavailability in Sprague-Dawley rat at 10 mg/kg; assay type: ADME, organism-based; conditions: in vivo
[11] = as §3; assay type: ADME, organism-based; conditions: Sprague-Dawley, in vivo

Chain of Cytochrome P450 2C19 (P33261 whole entry, the tested form may be a part): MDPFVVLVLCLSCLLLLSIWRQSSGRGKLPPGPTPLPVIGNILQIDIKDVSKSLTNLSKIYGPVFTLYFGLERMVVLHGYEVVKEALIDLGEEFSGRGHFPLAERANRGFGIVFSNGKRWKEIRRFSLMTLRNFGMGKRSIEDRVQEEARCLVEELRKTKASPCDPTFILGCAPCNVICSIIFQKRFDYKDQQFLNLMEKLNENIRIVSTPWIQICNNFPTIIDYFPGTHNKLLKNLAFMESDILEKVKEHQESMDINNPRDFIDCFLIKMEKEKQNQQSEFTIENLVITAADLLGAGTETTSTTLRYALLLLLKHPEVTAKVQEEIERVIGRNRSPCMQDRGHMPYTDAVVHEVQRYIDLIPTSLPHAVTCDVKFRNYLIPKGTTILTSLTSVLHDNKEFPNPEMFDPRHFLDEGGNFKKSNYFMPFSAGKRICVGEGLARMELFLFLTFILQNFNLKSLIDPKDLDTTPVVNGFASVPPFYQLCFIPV
Chain of Disintegrin and metalloproteinase domain-containing protein 17 (P78536 whole entry, the tested form may be a part): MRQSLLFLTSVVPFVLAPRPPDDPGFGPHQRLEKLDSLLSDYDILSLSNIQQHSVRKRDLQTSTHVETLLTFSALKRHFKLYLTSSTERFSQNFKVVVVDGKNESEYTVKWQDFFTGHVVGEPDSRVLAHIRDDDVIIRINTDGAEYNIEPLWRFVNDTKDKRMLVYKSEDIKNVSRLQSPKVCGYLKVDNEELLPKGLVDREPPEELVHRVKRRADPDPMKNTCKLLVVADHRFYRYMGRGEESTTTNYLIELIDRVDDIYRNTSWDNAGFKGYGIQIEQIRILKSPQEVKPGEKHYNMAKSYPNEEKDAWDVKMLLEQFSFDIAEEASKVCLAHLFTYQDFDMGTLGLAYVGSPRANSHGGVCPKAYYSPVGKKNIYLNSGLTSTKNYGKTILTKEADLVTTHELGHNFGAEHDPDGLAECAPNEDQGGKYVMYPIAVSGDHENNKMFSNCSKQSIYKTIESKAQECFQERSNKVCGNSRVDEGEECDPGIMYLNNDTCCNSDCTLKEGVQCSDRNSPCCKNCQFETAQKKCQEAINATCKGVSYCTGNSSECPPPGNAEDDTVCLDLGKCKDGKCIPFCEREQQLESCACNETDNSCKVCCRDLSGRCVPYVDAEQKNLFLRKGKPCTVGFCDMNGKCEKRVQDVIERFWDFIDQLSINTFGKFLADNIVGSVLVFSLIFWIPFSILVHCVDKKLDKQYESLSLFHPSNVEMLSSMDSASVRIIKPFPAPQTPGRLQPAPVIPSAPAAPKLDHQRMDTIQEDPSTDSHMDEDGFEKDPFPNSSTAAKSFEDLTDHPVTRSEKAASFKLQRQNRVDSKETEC
Chain of Cytochrome P450 2C9 (P11712 whole entry): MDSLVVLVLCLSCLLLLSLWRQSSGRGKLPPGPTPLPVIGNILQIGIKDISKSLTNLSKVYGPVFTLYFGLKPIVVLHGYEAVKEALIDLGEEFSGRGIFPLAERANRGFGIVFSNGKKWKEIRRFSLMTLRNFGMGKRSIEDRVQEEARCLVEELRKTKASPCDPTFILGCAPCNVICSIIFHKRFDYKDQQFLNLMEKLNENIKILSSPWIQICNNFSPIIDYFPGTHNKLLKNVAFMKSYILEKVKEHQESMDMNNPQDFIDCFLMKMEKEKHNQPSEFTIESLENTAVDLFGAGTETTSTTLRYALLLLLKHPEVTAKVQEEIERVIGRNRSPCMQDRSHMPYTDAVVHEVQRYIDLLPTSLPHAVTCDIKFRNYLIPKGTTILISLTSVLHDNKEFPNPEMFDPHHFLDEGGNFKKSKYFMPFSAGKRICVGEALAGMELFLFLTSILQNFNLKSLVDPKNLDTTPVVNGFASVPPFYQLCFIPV
Chain of Cytochrome P450 3A4 (P08684 whole entry): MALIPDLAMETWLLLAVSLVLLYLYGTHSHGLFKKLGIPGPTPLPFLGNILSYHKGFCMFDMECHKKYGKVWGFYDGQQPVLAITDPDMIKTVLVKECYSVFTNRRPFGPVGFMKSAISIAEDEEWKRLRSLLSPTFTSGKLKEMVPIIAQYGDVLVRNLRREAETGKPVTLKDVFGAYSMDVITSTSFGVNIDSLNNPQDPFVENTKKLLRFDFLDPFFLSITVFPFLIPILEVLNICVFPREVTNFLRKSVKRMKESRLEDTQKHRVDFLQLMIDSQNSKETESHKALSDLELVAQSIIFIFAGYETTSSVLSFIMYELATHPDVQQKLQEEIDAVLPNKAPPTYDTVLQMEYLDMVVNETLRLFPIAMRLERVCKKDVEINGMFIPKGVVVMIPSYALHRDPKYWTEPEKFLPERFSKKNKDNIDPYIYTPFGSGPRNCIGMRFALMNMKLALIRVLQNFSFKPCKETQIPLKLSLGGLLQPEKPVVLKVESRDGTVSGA
Chain of Cytochrome P450 2D6 (P10635 whole entry): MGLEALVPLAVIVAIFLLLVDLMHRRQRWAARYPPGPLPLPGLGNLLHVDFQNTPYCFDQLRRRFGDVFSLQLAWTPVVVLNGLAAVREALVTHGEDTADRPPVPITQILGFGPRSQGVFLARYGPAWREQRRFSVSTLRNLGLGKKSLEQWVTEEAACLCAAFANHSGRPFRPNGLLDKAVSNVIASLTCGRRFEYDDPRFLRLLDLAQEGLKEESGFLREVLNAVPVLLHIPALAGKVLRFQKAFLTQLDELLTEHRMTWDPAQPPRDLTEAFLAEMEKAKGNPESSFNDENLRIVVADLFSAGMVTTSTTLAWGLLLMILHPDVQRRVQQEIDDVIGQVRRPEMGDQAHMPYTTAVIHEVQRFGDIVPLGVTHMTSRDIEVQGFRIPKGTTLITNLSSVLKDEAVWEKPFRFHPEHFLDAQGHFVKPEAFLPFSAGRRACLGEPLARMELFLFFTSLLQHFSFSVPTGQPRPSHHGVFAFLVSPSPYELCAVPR
Chain of Stromelysin-1 (P08254 whole entry): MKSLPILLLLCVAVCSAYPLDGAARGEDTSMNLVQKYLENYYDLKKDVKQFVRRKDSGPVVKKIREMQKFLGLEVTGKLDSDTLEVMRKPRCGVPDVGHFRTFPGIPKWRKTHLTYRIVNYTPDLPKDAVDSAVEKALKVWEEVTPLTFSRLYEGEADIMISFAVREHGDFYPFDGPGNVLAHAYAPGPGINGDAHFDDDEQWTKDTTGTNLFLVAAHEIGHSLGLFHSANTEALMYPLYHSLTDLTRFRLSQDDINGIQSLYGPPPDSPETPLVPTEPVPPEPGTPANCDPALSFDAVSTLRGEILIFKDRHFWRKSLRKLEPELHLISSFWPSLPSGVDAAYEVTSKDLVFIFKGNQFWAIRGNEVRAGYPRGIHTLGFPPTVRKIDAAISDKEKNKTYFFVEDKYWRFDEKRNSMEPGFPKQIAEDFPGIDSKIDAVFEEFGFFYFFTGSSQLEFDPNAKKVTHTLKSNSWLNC
Chain of Matrix metalloproteinase-9 (P14780 whole entry): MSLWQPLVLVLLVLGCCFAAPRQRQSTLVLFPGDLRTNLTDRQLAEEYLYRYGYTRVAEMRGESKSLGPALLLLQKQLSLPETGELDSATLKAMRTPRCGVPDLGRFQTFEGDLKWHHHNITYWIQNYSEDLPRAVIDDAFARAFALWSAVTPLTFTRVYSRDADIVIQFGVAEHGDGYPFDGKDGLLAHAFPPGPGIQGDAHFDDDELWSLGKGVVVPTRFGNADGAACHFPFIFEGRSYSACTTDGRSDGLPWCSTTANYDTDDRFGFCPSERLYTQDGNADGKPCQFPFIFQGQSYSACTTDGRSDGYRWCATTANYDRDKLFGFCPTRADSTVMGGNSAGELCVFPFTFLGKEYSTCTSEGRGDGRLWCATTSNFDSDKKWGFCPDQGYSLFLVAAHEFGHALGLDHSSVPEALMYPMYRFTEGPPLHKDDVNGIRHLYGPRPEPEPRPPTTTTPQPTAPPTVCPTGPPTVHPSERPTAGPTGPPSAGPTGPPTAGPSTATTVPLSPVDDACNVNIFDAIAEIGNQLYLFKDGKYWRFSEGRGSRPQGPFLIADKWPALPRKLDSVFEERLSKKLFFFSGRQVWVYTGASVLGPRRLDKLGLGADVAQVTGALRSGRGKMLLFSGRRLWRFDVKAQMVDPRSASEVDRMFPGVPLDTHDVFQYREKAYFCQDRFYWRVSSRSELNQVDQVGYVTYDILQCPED

SMILES	IC50 [1]	inhibition (INH) (Cytochrome P450 3A4)	inhibition (INH) (Cytochrome P450 2C19)	IC50 [4]	IC50 (Interstitial collagenase)	IC50 [5]	inhibition (INH) (Cytochrome P450 2C9)	inhibition (INH) (Cytochrome P450 2D6)	inhibition (INH) (Cytochrome P450 1A2)	inhibition (INH) (Cytochrome P450 2A6)	Vd [6]	clearance [7]	half-life [8]	Cmax [9]	AUC [10]	bioavailability [11]	other results
C[C@@H]1[C@H](c2ccccc2)[C@]1(NS(=O)(=O)c1ccc(-n2cc(Cl)cn2)s1)C(=O)O	0.0039 µM																IC50 [2]: 0.004 µM; IC50 (Stromelysin-1): 0.068 µM; IC50 [3]: 0.058 µM; IC50 (Collagenase 3): 0.0034 µM
C[C@@H]1[C@](C)(c2ccccc2)[C@]1(NS(=O)(=O)N1CCn2c(nc3cc(F)ccc32)C1)C(=O)O	> 10 µM	Not Active	Not Active	> 10 µM	> 10 µM	0.014 µM	Not Active	Not Active	Not Active	Not Active	0.7 L/kg	0.6 L/h/kg	2 h	17.4 µM	76.9 µM·h		F (Rattus norvegicus): 196%
C[C@@H]1CN(S(=O)(=O)N[C@@]2(C(=O)O)[C@H](C)[C@]2(C)c2ccccc2)CCN1c1cc(C(F)F)on1	> 10 µM	Not Active	Not Active	> 10 µM	> 10 µM	0.017 µM	Not Active	Not Active	Not Active	Not Active	1.9 L/kg	0.7 L/h/kg	1.9 h	4.9 µM	17.8 µM·h	64%	
C[C@@H]1CN(S(=O)(=O)N[C@@]2(C(=O)O)[C@H](C)[C@]2(C)c2ccccc2)CCN1c1ccc(C#N)s1	> 10 µM	Not Active	Not Active	> 10 µM	> 10 µM	0.029 µM	Not Active	Not Active	Not Active	Not Active	2.6 L/kg	0.29 L/h/kg	4.5 h	15.9 µM	88.4 µM·h	119%	

Source: ChEMBL document CHEMBL1765003, “Discovery of (1S,2R,3R)-2,3-dimethyl-2-phenyl-1-sulfamidocyclopropanecarboxylates: novel and highly selective aggrecanase inhibitors” (J Med Chem, 2011)
